These results are taken from PMC3926093 (Biochemistry, 2013).

For this test, the target named is LigAB (Sphingobium sp. SYK-6, UniProt P22635+P22636). Nature of the test: inhibition of PCA dioxygenation, O2 consumption, Clark-type electrode. Format: biochemical. The settings on record: read-out: % inhibition ^b. The method in brief:
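Anaerobically purified LigAB (His-tag removed) started the reaction at 3–7 nM final. Reactions ran in air-saturated 50 mM Tris pH 7.5 at 25 °C with 500 μM PCA plus 1 mM test compound, read by O2 consumption. Percent inhibition came from comparing rates with those of PCA-only assays run directly before and after.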

Structures are written as SMILES.

LigAB, sequence (P22635 whole entry): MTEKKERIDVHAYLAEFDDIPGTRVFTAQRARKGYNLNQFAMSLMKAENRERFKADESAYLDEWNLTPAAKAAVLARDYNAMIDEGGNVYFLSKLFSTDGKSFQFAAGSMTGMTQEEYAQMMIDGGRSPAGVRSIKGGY
LigAB, sequence (P22636 whole entry): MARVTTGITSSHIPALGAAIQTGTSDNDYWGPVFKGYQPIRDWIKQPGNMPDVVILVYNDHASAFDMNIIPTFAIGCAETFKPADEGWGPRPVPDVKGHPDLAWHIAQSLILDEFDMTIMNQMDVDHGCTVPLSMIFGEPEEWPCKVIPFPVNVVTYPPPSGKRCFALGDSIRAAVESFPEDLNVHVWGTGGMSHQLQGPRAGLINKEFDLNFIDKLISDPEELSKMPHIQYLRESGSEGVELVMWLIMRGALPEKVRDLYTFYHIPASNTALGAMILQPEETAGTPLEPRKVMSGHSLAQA

Usually inhibition stands for the relative decrease from the control value, in per cent. For `O=[N+]([O-])c1ccc(O)c(O)c1` [4-nitrocatechol], the inhibition at 1000 µM amounted to 31%.

Turning to `Cc1ccc(O)c(O)c1` [4-methylcatechol], the inhibition at 1000 µM was found to be 28%.
